Experiments:
[1] = molecular target: Glycogen synthase kinase-3 (Oryctolagus cuniculus); assay: Inhibition of rabbit GSK3
[2] = molecular target: Dual specificity mitogen-activated protein kinase kinase 1 (Homo sapiens) (UniProt Q02750); assay: Inhibition of MEK1K at 10 uM
Method in brief: (§1)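 Pan-kinase selectivity screen run at an outside lab using previously described assays for each kinase. Activated kinase phosphorylates its appropriate peptide or protein substrate with test substance at 10 µM. Percent inhibition is taken against control incubations in which the inhibitor is replaced by DMSO, with staurosporine as reference. Reported as the mean of duplicate determinations.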

[3] = molecular target: Tyrosine-protein kinase Lck (Homo sapiens) (UniProt P06239); assay: Inhibition of protein kinase p56 at 10 uM
Method in brief: as §1

[4] = molecular target: Tyrosine-protein kinase ABL1 (Homo sapiens) (UniProt P00519); assay: Inhibition of Abl kinase at 10 uM
Method in brief: as §1

[5] = molecular target: CaM kinase II (Homo sapiens) (UniProt Q13557+Q13555+Q13554+Q9UQM7); assay: Inhibition of CAMK2 at 10 uM; assay type: protein assay
Method in brief: as §1

[6] = molecular target: Epidermal growth factor receptor (Homo sapiens) (UniProt P00533); assay: Inhibition of EGF tyrosine kinase at 10 uM
Method in brief: as §1

[7] = molecular target: Insulin receptor (Homo sapiens) (UniProt P06213); assay: Inhibition of IRK at 10 uM
Method in brief: as §1

[8] = molecular target: Mitogen-activated protein kinase; ERK1/ERK2 (Homo sapiens) (UniProt P27361+P28482); assay: Inhibition of MAPK at 10 uM; assay type: protein assay
Method in brief: as §1

Mitogen-activated protein kinase; ERK1/ERK2 (Homo sapiens), sequence (P27361 whole entry, looked up): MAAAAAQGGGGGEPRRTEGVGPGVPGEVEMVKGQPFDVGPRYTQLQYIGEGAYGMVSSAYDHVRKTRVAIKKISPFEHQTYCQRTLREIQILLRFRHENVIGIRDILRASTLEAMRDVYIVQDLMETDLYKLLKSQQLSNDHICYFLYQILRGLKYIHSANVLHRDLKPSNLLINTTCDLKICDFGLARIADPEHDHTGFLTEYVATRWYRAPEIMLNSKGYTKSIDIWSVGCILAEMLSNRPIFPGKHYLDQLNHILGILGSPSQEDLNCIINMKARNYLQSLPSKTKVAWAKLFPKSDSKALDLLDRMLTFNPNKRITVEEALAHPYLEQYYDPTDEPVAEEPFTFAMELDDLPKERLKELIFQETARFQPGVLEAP
Mitogen-activated protein kinase; ERK1/ERK2 (Homo sapiens), sequence (P28482 whole entry, looked up): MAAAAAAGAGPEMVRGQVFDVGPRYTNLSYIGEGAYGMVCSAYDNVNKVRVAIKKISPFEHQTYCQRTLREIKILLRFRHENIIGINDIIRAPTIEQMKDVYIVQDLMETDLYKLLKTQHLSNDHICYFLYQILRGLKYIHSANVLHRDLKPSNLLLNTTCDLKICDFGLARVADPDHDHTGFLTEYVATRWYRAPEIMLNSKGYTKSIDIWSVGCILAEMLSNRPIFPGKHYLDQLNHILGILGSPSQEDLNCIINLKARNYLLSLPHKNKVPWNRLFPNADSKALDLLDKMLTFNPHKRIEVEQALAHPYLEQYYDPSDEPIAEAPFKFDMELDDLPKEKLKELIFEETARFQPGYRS
Tyrosine-protein kinase Lck (Homo sapiens), sequence (P06239 2-509 limits assumed): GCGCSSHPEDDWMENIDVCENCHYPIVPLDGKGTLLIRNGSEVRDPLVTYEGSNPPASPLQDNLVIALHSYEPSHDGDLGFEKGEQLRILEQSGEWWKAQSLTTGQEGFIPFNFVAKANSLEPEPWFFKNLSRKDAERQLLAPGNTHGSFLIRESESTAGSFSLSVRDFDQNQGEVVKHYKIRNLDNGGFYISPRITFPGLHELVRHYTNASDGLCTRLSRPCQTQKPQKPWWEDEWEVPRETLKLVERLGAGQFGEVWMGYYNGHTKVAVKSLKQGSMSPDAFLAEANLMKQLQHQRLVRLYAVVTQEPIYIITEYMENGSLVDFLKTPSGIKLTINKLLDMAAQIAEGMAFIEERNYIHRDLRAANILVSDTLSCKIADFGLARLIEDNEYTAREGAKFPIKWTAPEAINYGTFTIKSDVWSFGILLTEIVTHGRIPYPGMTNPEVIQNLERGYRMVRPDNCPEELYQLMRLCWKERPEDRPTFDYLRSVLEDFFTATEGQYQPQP
Insulin receptor (Homo sapiens), sequence (P06213 28-758 limits assumed): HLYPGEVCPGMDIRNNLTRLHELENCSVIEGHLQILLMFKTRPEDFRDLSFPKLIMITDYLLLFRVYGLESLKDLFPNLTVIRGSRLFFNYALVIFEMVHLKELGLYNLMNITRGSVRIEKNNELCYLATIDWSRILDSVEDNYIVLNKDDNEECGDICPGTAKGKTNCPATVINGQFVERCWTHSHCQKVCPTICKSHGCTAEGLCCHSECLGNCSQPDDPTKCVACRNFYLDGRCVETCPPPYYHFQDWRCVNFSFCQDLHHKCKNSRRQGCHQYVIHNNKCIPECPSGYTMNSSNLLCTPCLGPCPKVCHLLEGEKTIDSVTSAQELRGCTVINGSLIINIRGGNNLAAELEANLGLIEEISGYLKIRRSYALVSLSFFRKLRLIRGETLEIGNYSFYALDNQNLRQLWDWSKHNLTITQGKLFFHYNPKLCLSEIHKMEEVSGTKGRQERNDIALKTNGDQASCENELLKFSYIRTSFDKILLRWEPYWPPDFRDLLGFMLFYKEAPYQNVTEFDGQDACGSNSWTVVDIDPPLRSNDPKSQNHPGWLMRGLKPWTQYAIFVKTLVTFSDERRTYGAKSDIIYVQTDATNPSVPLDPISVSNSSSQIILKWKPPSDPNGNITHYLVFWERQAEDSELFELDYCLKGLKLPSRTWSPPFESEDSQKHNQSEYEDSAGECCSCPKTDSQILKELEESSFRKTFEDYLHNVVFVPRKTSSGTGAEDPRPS
Insulin receptor (Homo sapiens), sequence (P06213 763-1382 limits assumed): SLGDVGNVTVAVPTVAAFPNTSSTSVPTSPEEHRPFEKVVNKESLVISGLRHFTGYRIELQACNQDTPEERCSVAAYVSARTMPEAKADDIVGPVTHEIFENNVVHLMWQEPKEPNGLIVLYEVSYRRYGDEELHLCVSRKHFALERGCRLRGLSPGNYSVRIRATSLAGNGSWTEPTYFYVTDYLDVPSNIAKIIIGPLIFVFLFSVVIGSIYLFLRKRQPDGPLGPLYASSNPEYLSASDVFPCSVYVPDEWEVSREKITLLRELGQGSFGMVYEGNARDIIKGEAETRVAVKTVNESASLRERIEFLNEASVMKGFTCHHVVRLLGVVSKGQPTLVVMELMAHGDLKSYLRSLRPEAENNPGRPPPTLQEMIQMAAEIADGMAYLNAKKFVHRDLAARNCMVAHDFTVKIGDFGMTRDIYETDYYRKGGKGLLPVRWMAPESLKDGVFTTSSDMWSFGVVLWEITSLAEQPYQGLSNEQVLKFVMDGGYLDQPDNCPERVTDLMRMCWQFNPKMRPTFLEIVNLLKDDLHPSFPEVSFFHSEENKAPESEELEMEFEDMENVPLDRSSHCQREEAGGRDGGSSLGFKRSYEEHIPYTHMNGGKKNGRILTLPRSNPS
Epidermal growth factor receptor (Homo sapiens), sequence (P00533 whole entry): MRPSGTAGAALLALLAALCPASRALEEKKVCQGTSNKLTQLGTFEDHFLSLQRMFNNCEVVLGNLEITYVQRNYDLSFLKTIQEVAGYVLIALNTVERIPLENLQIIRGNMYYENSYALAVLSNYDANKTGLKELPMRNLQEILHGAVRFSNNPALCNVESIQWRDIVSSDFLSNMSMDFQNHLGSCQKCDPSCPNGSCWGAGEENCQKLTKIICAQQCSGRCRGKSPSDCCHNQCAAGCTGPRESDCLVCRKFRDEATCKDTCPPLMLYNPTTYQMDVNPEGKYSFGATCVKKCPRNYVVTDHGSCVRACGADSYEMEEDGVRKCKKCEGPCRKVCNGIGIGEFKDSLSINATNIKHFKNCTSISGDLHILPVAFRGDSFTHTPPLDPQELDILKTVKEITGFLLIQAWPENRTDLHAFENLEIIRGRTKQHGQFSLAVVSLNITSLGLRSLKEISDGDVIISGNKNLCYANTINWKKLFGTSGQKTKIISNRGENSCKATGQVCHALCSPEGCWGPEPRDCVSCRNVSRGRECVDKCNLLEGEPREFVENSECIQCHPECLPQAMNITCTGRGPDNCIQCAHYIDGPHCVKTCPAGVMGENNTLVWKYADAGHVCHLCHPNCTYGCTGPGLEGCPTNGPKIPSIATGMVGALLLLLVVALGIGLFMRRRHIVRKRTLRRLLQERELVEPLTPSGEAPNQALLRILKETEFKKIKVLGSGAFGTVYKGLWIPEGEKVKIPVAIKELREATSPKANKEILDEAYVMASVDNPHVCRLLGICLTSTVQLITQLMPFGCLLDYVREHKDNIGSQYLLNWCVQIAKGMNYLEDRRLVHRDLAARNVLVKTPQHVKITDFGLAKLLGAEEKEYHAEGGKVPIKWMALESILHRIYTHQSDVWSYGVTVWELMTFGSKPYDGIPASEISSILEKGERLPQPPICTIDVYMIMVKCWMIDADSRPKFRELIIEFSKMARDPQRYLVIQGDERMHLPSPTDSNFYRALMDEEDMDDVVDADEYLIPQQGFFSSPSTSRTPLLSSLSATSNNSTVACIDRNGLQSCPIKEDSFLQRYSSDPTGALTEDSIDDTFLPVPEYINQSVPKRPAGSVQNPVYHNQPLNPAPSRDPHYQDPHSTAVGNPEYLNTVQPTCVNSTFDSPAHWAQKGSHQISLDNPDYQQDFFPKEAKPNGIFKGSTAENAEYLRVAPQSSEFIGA
Dual specificity mitogen-activated protein kinase kinase 1 (Homo sapiens), sequence (Q02750 whole entry): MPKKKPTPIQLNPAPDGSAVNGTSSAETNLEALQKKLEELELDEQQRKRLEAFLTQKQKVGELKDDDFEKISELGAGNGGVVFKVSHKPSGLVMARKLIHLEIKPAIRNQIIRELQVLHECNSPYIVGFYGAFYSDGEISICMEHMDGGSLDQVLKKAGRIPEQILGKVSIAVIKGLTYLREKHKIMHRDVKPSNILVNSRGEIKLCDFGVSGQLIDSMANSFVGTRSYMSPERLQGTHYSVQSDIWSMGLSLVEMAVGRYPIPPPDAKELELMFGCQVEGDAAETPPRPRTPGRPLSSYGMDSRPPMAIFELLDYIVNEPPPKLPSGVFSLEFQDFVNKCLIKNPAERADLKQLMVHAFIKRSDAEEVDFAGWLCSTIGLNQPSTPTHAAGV

IC50 [1] | Structure (SMILES) | further results
5 µM | Cc1ccc(-n2c(=O)sn(C)c2=O)cc1 | 
6 µM | Cn1sc(=O)n(-c2ccccc2Br)c1=O | 
2 µM | Cn1sc(=O)n(-c2ccccc2)c1=O | 
25 µM | CCn1sc(=O)n(CC)c1=O | 
10 µM | CCn1c(=O)sn(C2CCCCC2)c1=O | inhibition [2]: < 10%; inhibition [3]: < 10%; inhibition [4]: < 10%; inhibition [5]: 23%; inhibition [6]: < 10%; inhibition [7]: < 10%; inhibition [8]: < 10%
35 µM | CCn1c(=O)sn(C(C)C)c1=O | 
2 µM | CCOC(=O)Cn1c(=O)sn(C)c1=O | inhibition [2]: 19%; inhibition [3]: < 10%; inhibition [4]: < 10%; inhibition [5]: 15%; inhibition [6]: 19%; inhibition [7]: 50%; inhibition [8]: < 10%
10 µM | CCCn1sc(=O)n(CC)c1=O | 
4 µM | Cn1sc(=O)n(-c2ccc(F)cc2)c1=O | 
4 µM | Cn1sc(=O)n(-c2ccc(Cl)cc2)c1=O | 
4 µM | Cn1sc(=O)n(-c2cccc(Br)c2)c1=O | 
5 µM | CCn1c(=O)sn(C)c1=O | 
100 µM | Cn1sc(=O)n(C2CCCCC2)c1=O | 

The remaining lines, values behind:

Structure (SMILES) | IC50 [1] | further results
Cn1sc(=O)n(-c2ccc(Br)cc2)c1=O | 1.1 µM | 
O=C1C=CC(=O)N1CCCCCc1ccccc1 | 3 µM | 
CCn1sc(=O)n(Cc2ccccc2)c1=O [KRM-7777] | 7 µM | 
C1=CCN(Cc2ccccc2)C1 | > 100 µM | 
NN1C(=O)CSC1=S [AMINORHODANINE] | 100 µM | 
O=C1CSC(=O)N1 [THIAZOLIDINEDIONE] | 100 µM | 
CCn1sc(=O)n(-c2ccccc2)c1=O | 6 µM | 
CCOC(=O)CN1C(=O)C=CC1=O | 3 µM | 
O=C1CNC(=O)N1 [HYDANTOIN] | 100 µM | 
O=C1CCC(=O)C1 | > 100 µM | 
O=C1CSC(=O)N1Cc1ccccc1 | 100 µM | 
O=C1C=CC(=O)C1 | 12 µM | 
Cn1sc(=O)n(Cc2ccccc2)c1=O |  | inhibition [2]: < 10%; inhibition [3]: 35%; inhibition [4]: < 10%; inhibition [5]: 16%; inhibition [6]: 25%; inhibition [7]: 20%; inhibition [8]: < 10%
O=C1CSC(=S)N1CCc1ccccc1 | 35 µM | 
O=C(CN1C(=O)CSC1=S)c1ccccc1 | 50 µM | 
O=c1ssc(=O)n1Cc1ccccc1 | 12 µM | 
O=C1CCCN1Cc1ccccc1 | > 100 µM | 

Structure (SMILES) | IC50 [1] | further results
CCn1sc(=O)n(-c2ccc([N+](=O)[O-])cc2)c1=O | 8.5 µM | inhibition [2]: < 10%; inhibition [4]: < 10%; inhibition [5]: < 10%; inhibition [6]: 40%; inhibition [7]: 46%; inhibition [8]: 10%
Cn1sc(=O)n(-c2cccc3ccccc23)c1=O | 2 µM | 
O=c1ssc(=O)n1-c1ccccc1 | 12 µM | 
Cn1c(=O)ssc1=O | 100 µM | 
O=C(c1ccccc1)n1c(=O)n(-c2ccccc2)c(=O)n1C(=O)c1ccccc1 | 100 µM | 
COc1ccc(CN2C(=O)C=CC2=O)cc1 | 2.5 µM | 
O=C1C=CC(=O)N1CCc1ccccc1 | 2 µM | 
O=C1CCC(=O)N1Cc1ccccc1 | > 50 µM | 
COc1ccc(CCN2C(=O)CSC2=S)cc1 | 100 µM | 
O=C(O)CN1C(=O)CSC1=S [RHODANINE-3-ACETIC ACID] | 100 µM | 
O=c1sn(Cc2ccccc2)c(=O)n1Cc1ccccc1 | 10 µM | inhibition [2]: < 10%; inhibition [3]: 27%; inhibition [4]: < 10%; inhibition [5]: 35%; inhibition [6]: < 10%; inhibition [7]: 19%; inhibition [8]: < 10%
Cn1sc(=O)n(-c2ccc(C(F)(F)F)cc2)c1=O | 6 µM | inhibition [2]: < 10%; inhibition [3]: < 10%; inhibition [4]: < 10%; inhibition [5]: < 10%; inhibition [6]: 17%; inhibition [7]: 36%; inhibition [8]: < 10%
O=C(Cn1c(=O)n(-c2ccccc2)c(=O)n1CC(=O)c1ccccc1)c1ccccc1 | 100 µM | 
Cn1c(=O)n(-c2ccccc2)c(=O)n1C | 100 µM | 
O=C1CNC(=O)N1Cc1ccccc1 | 100 µM | 
COc1ccc(CCN2C(=O)C=CC2=O)cc1 | 3 µM | 
